Measured values from ChEMBL document CHEMBL1781989, “Novel β-carboline-tripeptide conjugates attenuate mesenteric ischemia/reperfusion injury in the rat” (2011).
Active and inactive are the calls of the source. Non-standard residues stand in square brackets, D forms with d. Residues, ends and D or L forms follow the SMILES beside them. Tpi = O=C(O)[C@@H]1Cc2c([nH]c3ccccc23)CN1

Legend:
Mus musculus [1] = experiment: Analgesic activity in ICR mouse assessed as increase in pain threshold at 0.15 mmol/kg, po after 30 mins by tail flick method (reference value: 5.03 +/- 10.26 %); type: functional
Mus musculus [2] = experiment: Analgesic activity in ICR mouse assessed as increase in pain threshold at 0.15 mmol/kg, po after 60 mins by tail flick method (reference value: 7.45 +/- 8.03 %); type: functional
Mus musculus [3] = experiment: Analgesic activity in ICR mouse assessed as increase in pain threshold at 0.15 mmol/kg, po after 90 mins by tail flick method (reference value: 7.53 +/- 11.54 %); type: functional
Mus musculus [4] = experiment: Analgesic activity in ICR mouse assessed as increase in pain threshold at 0.15 mmol/kg, po after 120 mins by tail flick method (reference value: 8.09 +/- 13.28 %); type: functional
Mus musculus [5] = experiment: Analgesic activity in ICR mouse assessed as increase in pain threshold at 0.15 mmol/kg, po after 150 mins by tail flick method (reference value: 9.02 +/- 12.19 %); type: functional
Mus musculus [6] = experiment: Analgesic activity in ICR mouse assessed as increase in pain threshold at 0.15 mmol/kg, po after 180 mins by tail flick method (reference value: 8.75 +/- 9.73 %); type: functional
Mus musculus [7] = experiment: Analgesic activity in ICR mouse assessed as increase in pain threshold at 0.10 mmol/kg, po after 30 mins by tail flick method (reference value: 5.03 +/- 10.26 %); type: functional
Mus musculus [8] = experiment: Analgesic activity in ICR mouse assessed as increase in pain threshold at 0.10 mmol/kg, po after 60 mins by tail flick method (reference value: 7.45 +/- 8.03 %); type: functional
Mus musculus [9] = experiment: Analgesic activity in ICR mouse assessed as increase in pain threshold at 0.10 mmol/kg, po after 90 mins by tail flick method (reference value: 7.53 +/- 11.54 %); type: functional
Mus musculus [10] = experiment: Analgesic activity in ICR mouse assessed as increase in pain threshold at 0.10 mmol/kg, po after 120 mins by tail flick method (reference value: 8.09 +/- 13.28 %); type: functional
Mus musculus [11] = experiment: Analgesic activity in ICR mouse assessed as increase in pain threshold at 0.10 mmol/kg, po after 150 mins by tail flick method (reference value: 9.02 +/- 12.19 %); type: functional
Mus musculus [12] = experiment: Analgesic activity in ICR mouse assessed as increase in pain threshold at 0.10 mmol/kg, po after 180 mins by tail flick method (reference value: 8.75 +/- 9.73 %); type: functional
Mus musculus [13] = experiment: Analgesic activity in ICR mouse assessed as increase in pain threshold at 0.05 mmol/kg, po after 30 mins by tail flick method (reference value: 5.03 +/- 10.26 %); type: functional
Mus musculus [14] = experiment: Analgesic activity in ICR mouse assessed as increase in pain threshold at 0.05 mmol/kg, po after 60 mins by tail flick method (reference value: 7.45 +/- 8.03 %); type: functional
Mus musculus [15] = experiment: Analgesic activity in ICR mouse assessed as increase in pain threshold at 0.05 mmol/kg, po after 90 mins by tail flick method (reference value: 7.53 +/- 11.54 %); type: functional
Mus musculus [16] = experiment: Analgesic activity in ICR mouse assessed as increase in pain threshold at 0.05 mmol/kg, po after 120 mins by tail flick method (reference value: 8.09 +/- 13.28 %); type: functional
Mus musculus [17] = experiment: Analgesic activity in ICR mouse assessed as increase in pain threshold at 0.05 mmol/kg, po after 150 mins by tail flick method (reference value: 9.02 +/- 12.19 %); type: functional
Mus musculus [18] = experiment: Analgesic activity in ICR mouse assessed as increase in pain threshold at 0.05 mmol/kg, po after 180 mins by tail flick method (reference value: 8.75 +/- 9.73 %); type: functional
Mus musculus [19] = experiment: Antiinflammatory activity in ICR mouse assessed as inhibition of xylene-induced ear edema at 0.10 mmol/kg, po administered 30 mins before xylene challenge measured after 2 hrs relative to control; type: functional
In short: (§1)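 Male ICR mice (20 ± 2 g), randomised to test, vehicle (CMC) and aspirin (10 mg/kg oral) groups. Test agents given orally as CMC suspension. After 30 min, 0.03 mL xylene applied to both faces of the right ear, left ear as control. At 2 h mice were killed and 7 mm ear punches weighed. Edema is the right-minus-left weight, and inhibition is taken against vehicle.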

Mus musculus [20] = experiment: Antiinflammatory activity in ICR mouse assessed as inhibition of xylene-induced ear edema at 0.05 mmol/kg, po administered 30 mins before xylene challenge measured after 2 hrs relative to control; type: functional; in short: as §1
Mus musculus [21] = experiment: Antiinflammatory activity in ICR mouse assessed as inhibition of xylene-induced ear edema at 0.15 mmol/kg, po administered 30 mins before xylene challenge measured after 2 hrs relative to control; type: functional; in short: as §1
Mus musculus [22] = experiment: Antiinflammatory activity in po dosed ICR mouse assessed as inhibition of xylene-induced ear edema administered 30 mins before xylene challenge measured after 2 hrs; type: functional, organism-based; in short: as §1
Rattus norvegicus [23] = experiment: Antiinflammatory activity in mesenteric ischemia/reperfusion injury Wistar rat model ileum assessed as reduction of mucosal damage at 20 mg/kg, ip administered 15 mins before and 1 hr after initiation of reperfusion by hematoxylin-eosin staining; type: functional, organism-based; set-up: dose 20 mg/kg
In short: (§2)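 Male Wistar rats (250–300 g) under pentobarbital (80 mg/kg ip) at 37 °C. Drug 20 mg/kg ip 15 min before reperfusion and 1 h into reperfusion, saline to other groups. Terminal ileum (10 mm) snap-frozen, cut at 4–5 µm by cryostat, stained with H&E, and viewed by light microscopy.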

Rattus norvegicus [24] = experiment: Antiinflammatory activity in mesenteric ischemia/reperfusion injury Wistar rat model assessed as reduction of focal denudation of epithelium villi at 20 mg/kg, ip administered 15 mins before and 1 hr after initiation of reperfusion by hematoxylin-eosin staining; type: functional, organism-based; set-up: dose 20 mg/kg; in short: as §2
Rattus norvegicus [25] = experiment: Antioxidant activity in mesenteric ischemia/reperfusion injury Wistar rat model ileum assessed as decrease of malondialdehyde levels at 20 mg/kg, ip administered 15 mins before and 1 hr after initiation of reperfusion by Beuge's method; type: functional, organism-based; set-up: dose 20 mg/kg
In short: (§3)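 Dosing 20 mg/kg ip 15 min before and 1 h after reperfusion onset. Intestinal MDA measured by the Beuge and Aust method as nmol/g tissue, and GSH by the Beutler method as µmol/g tissue.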

Rattus norvegicus [26] = experiment: Antioxidant activity in mesenteric ischemia/reperfusion injury Wistar rat model ileum assessed as restoration of glutathione levels at 20 mg/kg, ip administered 15 mins before and 1 hr after initiation of reperfusion by Beutler's method; type: functional, organism-based; set-up: dose 20 mg/kg; in short: as §3
Rattus norvegicus [27] = experiment: Antioxidant activity in mesenteric ischemia/reperfusion injury Wistar rat model assessed as decrease of myeloperoxidase activity in intestinal tissue at 20 mg/kg, ip administered 15 mins before and 1 hr after initiation of reperfusion; type: functional, organism-based; set-up: dose 20 mg/kg
Mus musculus [28] = experiment: Analgesic activity in ICR mouse assessed as increase in pain threshold at 0.15 mmol/kg, ip after 30 mins by tail flick method (reference value: 5.03 +/- 10.26 %); type: functional
Mus musculus [29] = experiment: Analgesic activity in ICR mouse assessed as increase in pain threshold at 0.15 mmol/kg, ip after 60 mins by tail flick method (reference value: 7.45 +/- 8.03 %); type: functional
Mus musculus [30] = experiment: Analgesic activity in ICR mouse assessed as increase in pain threshold at 0.15 mmol/kg, ip after 90 mins by tail flick method (reference value: 7.53 +/- 11.54 %); type: functional
Mus musculus [31] = experiment: Analgesic activity in ICR mouse assessed as increase in pain threshold at 0.15 mmol/kg, ip after 120 mins by tail flick method (reference value: 8.09 +/- 13.28 %); type: functional
Mus musculus [32] = experiment: Analgesic activity in ICR mouse assessed as increase in pain threshold at 0.15 mmol/kg, ip after 150 mins by tail flick method (reference value: 9.02 +/- 12.19 %); type: functional
Mus musculus [33] = experiment: Analgesic activity in ICR mouse assessed as increase in pain threshold at 0.15 mmol/kg, ip after 180 mins by tail flick method (reference value: 8.75 +/- 9.73 %); type: functional

Structure (SMILES) | Activity (Mus musculus [1]) | Activity (Mus musculus [2]) | Activity (Mus musculus [3]) | Activity (Mus musculus [4]) | Activity (Mus musculus [5]) | Activity (Mus musculus [6]) | Activity (Mus musculus [7]) | Activity (Mus musculus [8]) | Activity (Mus musculus [9]) | Activity (Mus musculus [10]) | Activity (Mus musculus [11]) | Activity (Mus musculus [12]) | Activity (Mus musculus [13]) | Activity (Mus musculus [14]) | Activity (Mus musculus [15]) | Activity (Mus musculus [16]) | Activity (Mus musculus [17]) | Activity (Mus musculus [18]) | inhibition in vivo at 100 µmol/kg (Mus musculus [19]) | inhibition in vivo at 50 µmol/kg (Mus musculus [20]) | further results
NCCCC[C@H](NC(=O)[C@@H]1Cc2c([nH]c3ccccc23)CN1)C(=O)N[C@@H](Cc1ccccc1)C(=O)N[C@@H](Cc1c[nH]c2ccccc12)C(=O)O (H-[Tpi]KFW-OH) | 44.27% | 52.22% | 54.39% | 41.28% | 29.04% | 25.69% | 32.32% | 34.48% | 38.33% | 23.08% | 21.39% | 14.38% | 11.55% | 26.54% | 23.58% | 18.99% | 15.43% | 9.06% | 45.4% | 28.3% | inhibition in vivo at 150 µmol/kg (Mus musculus [21]): 55.2%; inhibition (Mus musculus [22]): Dose-dependent effect
CC(C)C[C@H](NC(=O)[C@@H]1Cc2c([nH]c3ccccc23)CN1)C(=O)N[C@@H](Cc1ccccc1)C(=O)N[C@@H](Cc1c[nH]c2ccccc12)C(=O)O (H-[Tpi]LFW-OH) | 48.25% | 59.37% | 44.67% | 34.55% | 25.46% | 18.86% | 35.41% | 37.65% | 32.73% | 25.45% | 22.13% | 13.42% | 29.22% | 23.45% | 20.65% | 17.97% | 8.23% | 7.46% | 49.6% | 38.7% | inhibition in vivo at 150 µmol/kg (Mus musculus [21]): 60.7%; inhibition (Mus musculus [22]): Dose-dependent effect; Activity (Rattus norvegicus [23]): Active; Activity (Rattus norvegicus [24]): Active; Activity (Rattus norvegicus [25]): Active; Activity (Rattus norvegicus [26]): Active; Activity (Rattus norvegicus [27]): Active
CN1CC[C@]23c4c5ccc(O)c4O[C@H]2[C@@H](O)C=C[C@H]3[C@H]1C5 [MORPHINE] | – | – | – | – | – | – | – | – | – | – | – | – | – | – | – | – | – | – | – | – | Activity (Mus musculus [28]): 142.2%; Activity (Mus musculus [29]): 175.78%; Activity (Mus musculus [30]): 139.03%; Activity (Mus musculus [31]): 98.78%; Activity (Mus musculus [32]): 64.55%; Activity (Mus musculus [33]): 57.43%
